This passage reports Activity and Vdss results from ChEMBL document CHEMBL2203081 (Bioorg Med Chem Lett, 2012).

Data set [1] has as its target Casein kinase I isoform alpha-like (Homo sapiens) (UniProt Q8N752). Kind of data set: Inhibition of CSNK1A1L assessed as residual activity at 10 uM relative to control. The gist of the method: (§1)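 Competition kinase-binding assay (KINOMEscan) across a non-redundant panel of 329 kinases beyond the radiometric panel; residual binding expressed relative to control.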

For data set [2], the target named is Ephrin type-A receptor 8 (Homo sapiens) (UniProt P29322). In words: Inhibition of EPHA8 assessed as residual activity at 10 uM relative to control. The gist of the method: as §1
Data set [3] addresses Mitogen-activated protein kinase 1 (Homo sapiens) (UniProt P28482). In words: Inhibition of ERK2 assessed as residual activity at 1 uM. The gist of the method:
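Radioactivity-based enzymatic activity assay of the named kinase, run as part of a 131-kinase specificity panel at the National Centre for Protein Kinase Profiling (Dundee). Residual activity was read at the stated single inhibitor concentration.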

Data set [4] addresses Serine/threonine-protein kinase WNK1 (Homo sapiens) (UniProt Q9H4A3). In words: Inhibition of WNK1 assessed as residual activity at 10 uM.
The subject of another data set is Brain. Kind of data set: Volume of distribution at steady state in Swiss albino mouse […] at 1 mg/kg, iv. Type of data set: ADME, organism-based. The following applies: in vivo. Set-up: dose 1 mg/kg, route intravenous.
Data set [5] concerns the target Epidermal growth factor receptor (Homo sapiens) (UniProt P04626+P00533+Q15303+P21860). Kind of data set: Inhibition of EGFR S752-I759del mutant assessed as residual activity at 10 uM relative to control. Type of data set: protein assay. An outline of the steps: as §1
Data set [6] deals with Myotonin-protein kinase (Homo sapiens) (UniProt Q09013). Kind of data set: Inhibition of DMPK assessed as residual activity at 10 uM relative to control. An outline of the steps:
as §1

The target in data set [7] is T1, NUAK family SNF1-like kinase 1 (Homo sapiens) (UniProt O60285).
T1 sequence (whole entry): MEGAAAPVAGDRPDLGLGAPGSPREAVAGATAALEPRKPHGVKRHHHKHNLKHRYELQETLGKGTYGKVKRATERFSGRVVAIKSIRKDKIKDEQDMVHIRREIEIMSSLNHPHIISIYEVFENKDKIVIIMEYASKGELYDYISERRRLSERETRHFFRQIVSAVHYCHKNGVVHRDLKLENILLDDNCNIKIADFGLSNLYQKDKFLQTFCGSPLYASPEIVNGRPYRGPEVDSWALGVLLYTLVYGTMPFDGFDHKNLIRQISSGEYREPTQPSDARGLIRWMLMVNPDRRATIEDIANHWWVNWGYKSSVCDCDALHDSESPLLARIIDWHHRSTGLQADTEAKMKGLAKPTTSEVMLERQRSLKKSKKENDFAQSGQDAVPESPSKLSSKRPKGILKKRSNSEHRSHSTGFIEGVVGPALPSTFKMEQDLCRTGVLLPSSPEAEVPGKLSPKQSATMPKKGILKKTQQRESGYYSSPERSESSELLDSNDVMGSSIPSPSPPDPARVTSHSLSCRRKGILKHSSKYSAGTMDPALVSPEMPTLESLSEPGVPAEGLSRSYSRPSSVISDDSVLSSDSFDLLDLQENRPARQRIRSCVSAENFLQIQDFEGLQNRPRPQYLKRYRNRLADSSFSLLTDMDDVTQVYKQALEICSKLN
In words: Inhibition of ARK5 assessed as residual activity at 10 uM relative to control.

Data set [8] addresses T2, Ephrin type-B receptor 2 (Homo sapiens) (UniProt P29323).
T2 sequence (whole entry): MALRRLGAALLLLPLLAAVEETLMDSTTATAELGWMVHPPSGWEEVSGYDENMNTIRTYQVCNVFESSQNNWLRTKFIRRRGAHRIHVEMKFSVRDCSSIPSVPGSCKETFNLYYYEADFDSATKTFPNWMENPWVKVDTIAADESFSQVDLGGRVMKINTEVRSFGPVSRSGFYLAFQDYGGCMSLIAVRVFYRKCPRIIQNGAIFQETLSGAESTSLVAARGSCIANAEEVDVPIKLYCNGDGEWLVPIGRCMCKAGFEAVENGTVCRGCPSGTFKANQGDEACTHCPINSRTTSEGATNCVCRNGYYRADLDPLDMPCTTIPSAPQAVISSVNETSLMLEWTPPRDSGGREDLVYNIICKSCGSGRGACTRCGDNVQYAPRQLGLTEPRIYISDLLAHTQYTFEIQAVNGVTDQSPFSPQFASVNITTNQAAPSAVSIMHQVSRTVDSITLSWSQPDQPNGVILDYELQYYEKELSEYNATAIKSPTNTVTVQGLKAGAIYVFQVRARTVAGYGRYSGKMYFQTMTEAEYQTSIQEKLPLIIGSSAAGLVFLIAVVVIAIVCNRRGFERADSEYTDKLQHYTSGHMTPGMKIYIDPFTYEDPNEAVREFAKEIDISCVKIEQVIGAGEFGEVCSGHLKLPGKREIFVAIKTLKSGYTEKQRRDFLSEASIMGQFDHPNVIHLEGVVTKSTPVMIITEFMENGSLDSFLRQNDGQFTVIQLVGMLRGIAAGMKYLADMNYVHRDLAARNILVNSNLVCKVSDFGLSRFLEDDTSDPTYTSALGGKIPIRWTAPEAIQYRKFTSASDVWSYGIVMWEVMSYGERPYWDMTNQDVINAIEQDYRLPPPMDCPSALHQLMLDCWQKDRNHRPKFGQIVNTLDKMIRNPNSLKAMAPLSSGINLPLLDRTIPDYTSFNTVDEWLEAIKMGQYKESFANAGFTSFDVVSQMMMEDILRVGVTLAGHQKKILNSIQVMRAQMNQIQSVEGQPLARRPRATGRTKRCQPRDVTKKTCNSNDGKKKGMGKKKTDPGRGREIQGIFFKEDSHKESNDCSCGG
In words: Inhibition of EPH-B2 assessed as residual activity at 10 uM. An outline of the steps: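 Standard radioactivity-based enzymatic kinase assays on a 131-kinase panel run by the Dundee profiling service; residual kinase activity recorded.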

The target of data set [9] is Dual specificity mitogen-activated protein kinase kinase 1 (Homo sapiens) (UniProt Q02750). In words: Inhibition of MKK1 assessed as residual activity at 1 uM.
Data set [10] concerns the target Cyclin-dependent kinase 5 (Homo sapiens) (UniProt Q00535). Kind of data set: Inhibition of CDK5 assessed as residual activity at 10 uM relative to control.
Data set [11] deals with Casein kinase II subunit alpha' (Homo sapiens) (UniProt P19784). In words: Inhibition of CSNK2A2 assessed as residual activity at 10 uM relative to control. The gist of the method:
as §1

Each structure is given as a SMILES string.

Serine/threonine-protein kinase WNK1 (Homo sapiens), sequence (Q9H4A3 whole entry, looked up): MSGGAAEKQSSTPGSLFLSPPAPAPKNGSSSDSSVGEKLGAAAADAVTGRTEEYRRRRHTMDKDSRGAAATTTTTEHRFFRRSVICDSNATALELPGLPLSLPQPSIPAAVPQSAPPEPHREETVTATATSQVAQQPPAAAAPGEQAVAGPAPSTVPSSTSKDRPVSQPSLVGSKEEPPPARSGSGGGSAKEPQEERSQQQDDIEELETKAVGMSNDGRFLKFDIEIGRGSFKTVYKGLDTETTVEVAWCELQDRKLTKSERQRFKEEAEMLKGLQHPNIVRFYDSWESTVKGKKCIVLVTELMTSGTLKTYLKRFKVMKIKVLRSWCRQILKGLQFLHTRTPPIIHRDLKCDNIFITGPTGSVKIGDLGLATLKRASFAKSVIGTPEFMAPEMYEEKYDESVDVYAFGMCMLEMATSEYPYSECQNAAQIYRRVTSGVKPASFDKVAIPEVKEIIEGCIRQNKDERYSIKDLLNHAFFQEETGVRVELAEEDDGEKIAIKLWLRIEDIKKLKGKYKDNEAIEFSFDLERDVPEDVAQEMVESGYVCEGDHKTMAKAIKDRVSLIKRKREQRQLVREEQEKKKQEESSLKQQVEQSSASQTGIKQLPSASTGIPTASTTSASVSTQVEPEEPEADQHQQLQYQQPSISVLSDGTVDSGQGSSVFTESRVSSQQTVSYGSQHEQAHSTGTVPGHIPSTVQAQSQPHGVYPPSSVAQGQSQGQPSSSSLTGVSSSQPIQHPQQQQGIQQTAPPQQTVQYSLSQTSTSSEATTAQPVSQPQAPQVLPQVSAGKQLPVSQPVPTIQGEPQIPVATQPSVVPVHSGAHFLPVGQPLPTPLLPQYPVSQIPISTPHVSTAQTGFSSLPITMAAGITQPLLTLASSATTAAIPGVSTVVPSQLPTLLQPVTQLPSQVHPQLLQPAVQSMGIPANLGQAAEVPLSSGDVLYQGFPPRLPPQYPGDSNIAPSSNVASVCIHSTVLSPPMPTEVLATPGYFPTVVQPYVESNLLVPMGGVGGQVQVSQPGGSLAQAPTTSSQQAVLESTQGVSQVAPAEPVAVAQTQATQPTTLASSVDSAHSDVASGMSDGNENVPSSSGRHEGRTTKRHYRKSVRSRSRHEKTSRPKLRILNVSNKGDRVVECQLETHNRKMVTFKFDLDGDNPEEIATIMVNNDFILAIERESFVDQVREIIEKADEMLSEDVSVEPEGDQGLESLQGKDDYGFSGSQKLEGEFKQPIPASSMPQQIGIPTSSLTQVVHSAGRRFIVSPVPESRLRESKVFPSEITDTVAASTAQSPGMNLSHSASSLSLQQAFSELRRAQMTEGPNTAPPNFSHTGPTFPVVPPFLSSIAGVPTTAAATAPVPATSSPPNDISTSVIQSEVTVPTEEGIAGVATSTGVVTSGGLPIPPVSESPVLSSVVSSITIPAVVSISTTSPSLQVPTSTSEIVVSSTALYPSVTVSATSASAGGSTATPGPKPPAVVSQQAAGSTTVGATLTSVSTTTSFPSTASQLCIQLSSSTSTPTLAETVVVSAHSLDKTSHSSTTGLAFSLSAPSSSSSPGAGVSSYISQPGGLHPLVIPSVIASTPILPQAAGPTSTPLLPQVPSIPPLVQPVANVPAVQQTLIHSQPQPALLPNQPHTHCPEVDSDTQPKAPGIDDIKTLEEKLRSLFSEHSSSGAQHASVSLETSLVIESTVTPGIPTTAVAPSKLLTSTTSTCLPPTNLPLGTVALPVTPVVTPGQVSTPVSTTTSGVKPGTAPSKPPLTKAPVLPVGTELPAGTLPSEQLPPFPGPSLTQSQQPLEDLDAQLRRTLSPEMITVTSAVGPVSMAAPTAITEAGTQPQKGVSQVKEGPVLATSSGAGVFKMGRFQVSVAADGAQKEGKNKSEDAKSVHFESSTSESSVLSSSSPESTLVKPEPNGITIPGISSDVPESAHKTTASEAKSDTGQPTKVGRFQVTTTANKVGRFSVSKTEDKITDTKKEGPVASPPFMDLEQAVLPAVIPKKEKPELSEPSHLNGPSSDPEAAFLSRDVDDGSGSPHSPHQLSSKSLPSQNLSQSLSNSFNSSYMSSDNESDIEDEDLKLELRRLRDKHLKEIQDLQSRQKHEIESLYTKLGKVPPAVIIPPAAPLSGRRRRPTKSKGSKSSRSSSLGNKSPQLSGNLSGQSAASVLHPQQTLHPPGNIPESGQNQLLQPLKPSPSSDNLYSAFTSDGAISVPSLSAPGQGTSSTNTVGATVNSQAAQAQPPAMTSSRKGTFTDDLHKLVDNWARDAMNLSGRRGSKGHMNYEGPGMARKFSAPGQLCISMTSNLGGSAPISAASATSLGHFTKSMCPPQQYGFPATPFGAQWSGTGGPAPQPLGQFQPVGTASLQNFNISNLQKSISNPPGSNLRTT
Casein kinase I isoform alpha-like (Homo sapiens), sequence (Q8N752 whole entry, canonical isoform): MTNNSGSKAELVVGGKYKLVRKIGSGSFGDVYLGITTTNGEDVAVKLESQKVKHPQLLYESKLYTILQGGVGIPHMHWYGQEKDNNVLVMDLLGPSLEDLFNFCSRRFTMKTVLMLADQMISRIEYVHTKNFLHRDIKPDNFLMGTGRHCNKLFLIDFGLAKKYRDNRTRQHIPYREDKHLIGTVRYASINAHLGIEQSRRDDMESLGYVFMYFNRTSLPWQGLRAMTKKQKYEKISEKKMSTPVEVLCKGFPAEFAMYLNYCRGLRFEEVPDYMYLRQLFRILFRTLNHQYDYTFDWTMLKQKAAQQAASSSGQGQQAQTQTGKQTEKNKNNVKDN
Casein kinase II subunit alpha' (Homo sapiens), sequence (P19784 whole entry, looked up): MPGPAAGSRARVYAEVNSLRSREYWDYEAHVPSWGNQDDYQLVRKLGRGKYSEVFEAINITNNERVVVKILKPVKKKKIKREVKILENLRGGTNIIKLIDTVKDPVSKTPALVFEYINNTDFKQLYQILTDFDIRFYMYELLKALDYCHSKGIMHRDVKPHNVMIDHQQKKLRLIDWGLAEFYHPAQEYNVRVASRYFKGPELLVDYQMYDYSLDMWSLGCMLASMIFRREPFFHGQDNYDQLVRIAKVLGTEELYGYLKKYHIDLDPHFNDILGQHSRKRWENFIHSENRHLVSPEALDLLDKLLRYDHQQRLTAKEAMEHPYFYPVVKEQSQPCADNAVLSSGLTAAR
Mitogen-activated protein kinase 1 (Homo sapiens), sequence (P28482 whole entry): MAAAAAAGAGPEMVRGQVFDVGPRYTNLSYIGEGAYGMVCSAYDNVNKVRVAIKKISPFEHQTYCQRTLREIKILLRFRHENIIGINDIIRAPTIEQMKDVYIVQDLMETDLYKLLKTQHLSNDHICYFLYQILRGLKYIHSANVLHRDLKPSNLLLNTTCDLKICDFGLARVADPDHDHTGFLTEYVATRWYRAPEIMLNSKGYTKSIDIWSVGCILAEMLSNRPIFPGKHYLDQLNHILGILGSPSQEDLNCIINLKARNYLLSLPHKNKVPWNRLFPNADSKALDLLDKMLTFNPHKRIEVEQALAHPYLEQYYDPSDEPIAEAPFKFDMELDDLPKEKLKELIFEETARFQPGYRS
Cyclin-dependent kinase 5 (Homo sapiens), sequence (Q00535 whole entry, looked up): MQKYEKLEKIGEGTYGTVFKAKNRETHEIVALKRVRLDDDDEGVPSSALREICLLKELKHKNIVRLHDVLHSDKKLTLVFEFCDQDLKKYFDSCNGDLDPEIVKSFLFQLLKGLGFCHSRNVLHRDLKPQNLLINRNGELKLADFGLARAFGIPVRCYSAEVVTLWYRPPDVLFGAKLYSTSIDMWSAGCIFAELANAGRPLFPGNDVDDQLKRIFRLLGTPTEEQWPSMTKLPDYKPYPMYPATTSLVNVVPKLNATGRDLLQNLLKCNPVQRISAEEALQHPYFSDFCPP
Ephrin type-A receptor 8 (Homo sapiens), sequence (P29322 whole entry): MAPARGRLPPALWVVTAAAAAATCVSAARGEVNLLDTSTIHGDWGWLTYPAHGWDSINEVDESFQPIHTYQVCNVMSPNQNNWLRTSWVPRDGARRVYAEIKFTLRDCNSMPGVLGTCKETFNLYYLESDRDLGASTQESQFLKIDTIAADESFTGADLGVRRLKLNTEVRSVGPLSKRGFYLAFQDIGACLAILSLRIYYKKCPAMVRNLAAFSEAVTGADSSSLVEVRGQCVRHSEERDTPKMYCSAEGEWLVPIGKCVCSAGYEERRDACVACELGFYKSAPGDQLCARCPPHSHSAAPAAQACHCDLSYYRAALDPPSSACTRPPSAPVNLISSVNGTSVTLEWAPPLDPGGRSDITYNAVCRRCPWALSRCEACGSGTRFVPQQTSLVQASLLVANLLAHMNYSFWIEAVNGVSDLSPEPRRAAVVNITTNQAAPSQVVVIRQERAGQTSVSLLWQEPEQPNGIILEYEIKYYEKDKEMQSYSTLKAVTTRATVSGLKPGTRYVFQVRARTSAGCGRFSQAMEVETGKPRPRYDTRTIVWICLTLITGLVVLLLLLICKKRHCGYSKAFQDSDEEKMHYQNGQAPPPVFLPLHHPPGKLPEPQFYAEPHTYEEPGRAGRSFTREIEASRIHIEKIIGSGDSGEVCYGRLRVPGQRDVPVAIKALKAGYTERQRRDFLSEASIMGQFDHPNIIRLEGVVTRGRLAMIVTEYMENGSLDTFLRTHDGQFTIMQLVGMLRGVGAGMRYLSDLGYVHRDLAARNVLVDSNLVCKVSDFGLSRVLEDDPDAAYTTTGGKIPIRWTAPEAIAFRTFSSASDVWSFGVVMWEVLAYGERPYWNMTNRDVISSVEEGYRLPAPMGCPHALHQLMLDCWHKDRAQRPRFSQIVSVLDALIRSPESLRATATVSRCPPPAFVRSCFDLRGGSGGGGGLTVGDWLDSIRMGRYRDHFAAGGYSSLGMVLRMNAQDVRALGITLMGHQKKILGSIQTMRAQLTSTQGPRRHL

`O=C(Nc1cccnc1)c1cc(-c2ccnc(F)c2)ccc1OCc1ccccc1`: the Activity in data set [1] stood at 40%; in data set [2], 52%; in [3], 104%; in [4], 106%; in [5], 81%; in data set [6], 58%. Also, the Activity in data set [7] came out at 50%; in [8] it was 115%; in data set [9] it was 77%; in data set [10], 70%; in data set [11], 70%. Besides, the Vdss (in general, a proportionality between amount in the body and measured concentration, not a real space) in the data set with Brain is 1.6 L/kg.
